{
  "source": "ChEMBL document CHEMBL4346679",
  "about": "“N, N', N″-trisubstituted guanidines: Synthesis, characterization and evaluation of their leishmanicidal activity” (Eur J Med Chem, 2019)",
  "key": {"[1]": {"tested_on": "Leishmania amazonensis", "assay": "Antileishmanial activity against promastigote stage of Leishmania amazonensis MPRO/BR/1972/M1841-LV-79 infected in Balb/c mouse assessed as decrease in plasma alanine aminotransferase level at 2 mg/kg, ip administered once daily for 15 days measured post-last dose", "type": "functional, organism-based", "method_in_brief": "(§1)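 Female BALB/c mice (4 weeks old, 5 per group) were infected in the left hind footpad with 1 × 10^7 parasites/mL of infective promastigotes. After six weeks they received daily ip doses for 15 days: 0.13 or 0.25 mg/kg/day (from DMSO stock in PBS, 0.1% DMSO), AmpB 2 mg/kg/day in sterile water, or PBS. Controls were untreated infected and uninfected mice. At end of treatment, plasma bilirubin, AST, ALT, ALP, urea and creatinine were measured with commercial kits.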"}, "[2]": {"assay": "Safety index, ratio of CC50 for mouse peritoneal macrophages to IC50 for Leishmania amazonensis MPRO/BR/1972/M1841-LV-79 amastigotes infected in mouse peritoneal macrophages", "type": "toxicity", "conditions": "read-out: Ratio CC50/IC50"}, "[3]": {"tested_on": "Leishmania amazonensis", "assay": "Antileishmanial activity against promastigote stage of Leishmania amazonensis MPRO/BR/1972/M1841-LV-79 infected in Balb/c mouse assessed as increase in plasma bilirubin level at 2 mg/kg, ip administered once daily for 15 days measured during compound dosing", "type": "functional, organism-based"}, "[4]": {"assay": "Toxicity in Balb/c mouse infected with promastigote stage of Leishmania amazonensis MPRO/BR/1972/M1841-LV-79 assessed as change in body weight at 2 mg/kg, ip administered once daily for 15 days measured during compound dosing", "type": "organism-based", "conditions": "in vivo, 360 h"}, "[5]": {"assay": "Cytotoxicity against mouse peritoneal macrophages assessed as decrease in cell viability after 24 hrs by MTT assay", "type": "cell-based, Peritoneal macrophage", "method_in_brief": "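Peritoneal macrophages (1 × 10^5/well) in RPMI 1640 with 10% FBS, 25 mM HEPES and 2 mM L-glutamine were pre-incubated 4 h. They were then exposed to compounds for 24 h at 37 °C, 5% CO2. Viability was read by MTT; CC50 determined.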"}, "[6]": {"tested_on": "Leishmania amazonensis", "assay": "Antileishmanial activity against promastigote stage of Leishmania amazonensis MPRO/BR/1972/M1841-LV-79 infected in Balb/c mouse assessed as decrease in plasma alkaline phosphatase level at 2 mg/kg, ip administered once daily for 15 days measured post-last dose", "type": "organism-based", "conditions": "in vivo, 360 h", "method_in_brief": "as §1"}, "[7]": {"assay": "Renal toxicity in Balb/c mouse infected with promastigote stage of Leishmania amazonensis MPRO/BR/1972/M1841-LV-79 assessed as change in plasma urea level at 2 mg/kg, ip administered once daily for 15 days measured post-last dose", "type": "organism-based", "conditions": "in vivo, 360 h", "method_in_brief": "as §1"}, "[8]": {"tested_on": "Leishmania amazonensis", "assay": "Antileishmanial activity against promastigote stage of Leishmania amazonensis MPRO/BR/1972/M1841-LV-79 assessed as parasite growth inhibition after 72 hrs by MTT assay", "type": "functional, organism-based", "conditions": "MPRO/BR/1972/M1841-LV-79, 72 h", "method_in_brief": "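Promastigotes at 1 × 10^7/mL in LIT + 10% FBS were exposed 72 h at 28 °C to ten concentrations, 0.5–100 µM (final DMSO 0.1%). Viability was read by MTT, with formazan dissolved in SDS-HCl and absorbance at 570 nm. Run in triplicate; IC50 from nonlinear regression.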"}, "[9]": {"assay": "Safety index, ratio of CC50 for mouse peritoneal macrophage to IC50 for promastigote stage of Leishmania amazonensis MPRO/BR/1972/M1841-LV-79", "type": "toxicity", "conditions": "read-out: Ratio CC50/IC50"}, "[10]": {"assay": "Renal toxicity in Balb/c mouse infected with promastigote stage of Leishmania amazonensis MPRO/BR/1972/M1841-LV-79 assessed as change in plasma creatinine level at 2 mg/kg, ip administered once daily for 15 days measured post-last dose", "type": "organism-based", "conditions": "in vivo, 360 h", "method_in_brief": "as §1"}, "[11]": {"tested_on": "Leishmania amazonensis", "assay": "Antileishmanial activity against promastigote stage of Leishmania amazonensis MPRO/BR/1972/M1841-LV-79 infected in Balb/c mouse assessed as reduction in volume of foot lesions at 2 mg/kg, ip administered once daily for 15 days measured every 5 days during compound dosing by caliper method", "type": "functional, organism-based", "method_in_brief": "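Infected BALB/c mice (5 per group) were dosed daily ip for 15 days, starting six weeks after footpad inoculation: 0.13 or 0.25 mg/kg/day, AmpB 2 mg/kg/day, or PBS. Foot lesion thickness was measured with a dial caliper every 5 days.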"}, "[12]": {"tested_on": "Leishmania amazonensis", "assay": "Antileishmanial activity against Leishmania amazonensis MPRO/BR/1972/M1841-LV-79 amastigotes infected in mouse peritoneal macrophages assessed as parasite growth inhibition after 24 hrs by Giemsa staining-based microscopic method", "type": "functional, organism-based", "conditions": "MPRO/BR/1972/M1841-LV-79, 24 h", "method_in_brief": "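Peritoneal macrophages (3 × 10^5/well on coverslips, RPMI 1640 + 10% FBS) adhered 4 h at 37 °C, 5% CO2, then infected with stationary-phase promastigotes at 5:1 for 4 h. After washing, cells were cultured 18 h, then treated 24 h with compounds or reference drugs. Cells were methanol-fixed and Giemsa-stained. Infection index = % infected macrophages × mean amastigotes per infected cell. IC50 was fitted by regression.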"}, "[13]": {"tested_on": "Leishmania amazonensis", "assay": "Antileishmanial activity against promastigote stage of Leishmania amazonensis MPRO/BR/1972/M1841-LV-79 infected in Balb/c mouse assessed as reduction in parasitic load at 2 mg/kg, ip administered once daily for 15 days by limiting dilution method relative to control", "type": "functional", "set-up": "scale not given: the % may be the effect or the level left", "method_in_brief": "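Footpad-infected female BALB/c mice (1 × 10^7 parasites/mL promastigotes; 5 per group) were treated from six weeks post-infection. Dosing was daily ip for 15 days: 0.13 or 0.25 mg/kg/day (PBS, 0.1% DMSO), AmpB 2 mg/kg/day, or PBS vehicle. Skin-lesion parasite burden was quantified after treatment by limiting dilution and compared with untreated infected mice. Data are mean ± SD.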"}, "[14]": {"tested_on": "Leishmania amazonensis", "assay": "Antileishmanial activity against promastigote stage of Leishmania amazonensis MPRO/BR/1972/M1841-LV-79 infected in Balb/c mouse assessed as decrease in plasma aspartate aminotransferase level at 2 mg/kg, ip administered once daily for 15 days measured post-last dose", "type": "functional, organism-based", "method_in_brief": "as §1"}, "[15]": {"tested_on": "Leishmania amazonensis", "assay": "Antileishmanial activity against Leishmania amazonensis MPRO/BR/1972/M1841-LV-79 amastigotes infected in mouse peritoneal macrophages assessed as reduction in number of intracellular amastigotes at 25 uM after 72 hrs by Giemsa staining-based microscopic method relative to control", "type": "functional", "set-up": "scale not given: the % may be the effect or the level left", "method_in_brief": "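Infected peritoneal macrophages were treated with 25 µM of each compound, pentamidine or AmpB for 72 h. The infection index (% infected macrophages × amastigotes per infected macrophage) was compared with untreated infected cells. Data are given as mean ± SD.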"}},
  "note": "Activity calls are given as the source filed them. The rule behind the calls is not given here.",
  "data": [
    {"smiles": "C[C@@H]1[C@H](O)[C@@H](C)/C=C/C=C/C=C/C=C/C=C/C=C/C=C/[C@H](O[C@@H]2O[C@H](C)[C@@H](O)[C@H](N)[C@@H]2O)C[C@@H]2O[C@](O)(C[C@@H](O)C[C@@H](O)[C@H](O)CC[C@@H](O)C[C@@H](O)CC(=O)O[C@H]1C)C[C@H](O)[C@H]2C(=O)O", "note": "[AMPHOTERICIN B]", "values": [
      {"measurement": "Activity", "setting": "[1]", "value": "Active"},
      {"measurement": "selectivity ratio", "setting": "[2]", "value": 4.7},
      {"measurement": "Activity", "setting": "[3]", "value": "Active"},
      {"measurement": "Activity", "setting": "[4]", "value": "Non-Toxic"},
      {"measurement": "CC50 at 24 h", "setting": "[5]", "value": 23.1, "unit": "µM"},
      {"measurement": "Activity", "setting": "[6]", "value": "Active"},
      {"measurement": "Activity", "setting": "[7]", "value": "Non-Toxic"},
      {"measurement": "IC50", "setting": "[8]", "value": 3.2, "unit": "µM"},
      {"measurement": "selectivity ratio", "setting": "[9]", "value": 7.2},
      {"measurement": "Activity", "setting": "[10]", "value": "Non-Toxic"},
      {"measurement": "Activity", "setting": "[11]", "value": "Active"},
      {"measurement": "IC50", "setting": "[12]", "value": 4.92, "unit": "µM"},
      {"measurement": "Activity", "setting": "[13]", "value": 41, "unit": "%"},
      {"measurement": "Activity", "setting": "[14]", "value": "Active"},
      {"measurement": "Activity", "setting": "[15]", "value": 84, "unit": "%"}
    ]}
  ]
}
